Screening results as filed in PubChem BioAssay.
An excerpt weighted towards active compounds, which were near 2.9% of everything screened.
mABHD4 FP: ABHD4 (mouse) inhibition, primary FP screen. inhibition, % at 8.92 µM. purified mABHD4, FP-Rh probe fluorescence polarization. Q8VD66. AID 720543. 0.54% of 370,000 active;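 active = inhibition exceeding the mean over every tested compound plus 3 SD, cut at about 30% in these data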;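 also: 0% = plate median of compound wells and 100% = S159A mutant with DMSO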
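assay system = mABHD4 protein | compound dosing = single nominal dose of 8.92 µM, 0.89% DMSO final | read-out basis = percent inhibition of probe binding, normalized to plate controls | schedule = Enzyme–compound pre-incubation 45 min, then probe 60 min, both 25 °C | detection = fluorescence polarization, excitation 525 nm, emission 598 nm, BODIPY TMR filters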
PRMT1 FP inh: inhibitors of human PRMT1. inhibition, % at 2.79 µM. 1.3% of 370,000 active. AID 652257. Q99873. recombinant PRMT1, activity-based probe fluorescence polarization;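 active = inhibition above about 21% made by adding two undisclosed values, limit read from the data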
HTRA1 inhibitor: HTRA1 (human) protease inhibition; Q92743; recombinant HTRA1, FP-rhodamine activity-based probe, fluorescence polarization; inhibition, % at 5.96 µM; 0.5% of 340,000 active; AID 504803; in the data active = inhibition above about 36%;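 also: 0% = enzyme with DMSO and 100% = wells lacking enzyme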
ATG4B inh: blocks human ATG4B protease cleavage of LC3 substrate; ATG4B cleavage of LC3-PLA2, NBD-HPC fluorescence, 1 h; inhibition, % at 8.33 µM; 0.51% of 340,000 active; in the data active = inhibition above about 40%
Target sequence (Q9Y4P1 whole entry, looked up): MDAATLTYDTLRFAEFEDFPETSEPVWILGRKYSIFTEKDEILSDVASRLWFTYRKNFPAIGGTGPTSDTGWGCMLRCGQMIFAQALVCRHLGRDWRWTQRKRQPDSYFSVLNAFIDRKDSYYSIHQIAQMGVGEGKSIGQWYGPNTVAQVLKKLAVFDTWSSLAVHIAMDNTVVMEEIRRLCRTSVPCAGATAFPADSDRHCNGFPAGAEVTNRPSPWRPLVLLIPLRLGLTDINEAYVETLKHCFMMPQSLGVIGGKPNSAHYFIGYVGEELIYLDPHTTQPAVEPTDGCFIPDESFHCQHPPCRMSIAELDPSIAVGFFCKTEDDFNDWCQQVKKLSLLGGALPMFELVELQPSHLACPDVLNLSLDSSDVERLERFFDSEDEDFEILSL
TCR CD3 inh: human TCR-CD3 binding inhibition. TAMRA-labeled TCR probe fluorescence, biochemical. inhibition, % at 9.4 µM. 0.37% of 360,000 active; in the data active = inhibition above about 19%;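 also: recombinant mutant TCR 2C K166C tagged with TAMRA read by polarization; 0% = receptor in buffer alone and 100% = receptor with positive control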
SIAE inh: blocks human sialic acid acetylesterase; Q9HAT2; inhibition, % at 9.66 µM; 0.69% of 370,000 active; SIAE FP-Rh probe binding, fluorescence polarization;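 active = inhibition above a cutoff: mean of compounds within the control limits plus 3 SD of those, cut at about 17% in these data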;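 also: 0% = plate median of compound wells and 100% = probe without SIAE protein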
mABHD4 conf: confirmation of mouse ABHD4 inhibitors; 55% of 1,800 active; shares compounds with mABHD4 FP; inhibition, % at 8.92 µM; purified mABHD4, FP-Rh probe fluorescence polarization;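 active = mean inhibition across replicates above the hit cutoff set in the primary screen, cut at about 30% in these data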;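 also: 0% = wild-type ABHD4 with DMSO and 100% = catalytically dead S159A mutant with DMSO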
The depositor's hits bear a star.

For COC(=O)C1=C(c2ccc(OCc3ccccc3)cc2)C[C@@H]2CC[C@H]1N2C(=O)NCc1ccc(OC)c(OC)c1 the results were mABHD4 FP 46*, PRMT1 FP inh -1, HTRA1 inhibitor -18, ATG4B inh 0, TCR CD3 inh 6, SIAE inh 1 and mABHD4 conf 58*.
Screening CCn1c(O)c(/C=N/NC(=O)c2ccncc2)c(=O)[nH]c1=S returned mABHD4 FP -18, PRMT1 FP inh -3, HTRA1 inhibitor -26, ATG4B inh 11, TCR CD3 inh -37 and SIAE inh -65.
Screening CCN(CC)c1ccc(N=Cc2c(O)n(-c3ccc(Cl)cc3)c(=O)[nH]c2=O)cc1 returned mABHD4 FP 1, PRMT1 FP inh 10, HTRA1 inhibitor 8, ATG4B inh -8, TCR CD3 inh 3 and SIAE inh -1.
Screening CC(=O)N1CCN(c2ccc(N=Cc3c(O)n(-c4ccc(Cl)cc4)c(=O)[nH]c3=O)cc2)CC1 returned mABHD4 FP 42*, PRMT1 FP inh 3, HTRA1 inhibitor 24, ATG4B inh 2, TCR CD3 inh 5, SIAE inh 11 and mABHD4 conf 5.
CC(C)(C)n1nnnc1C1CN=C(c2ccccc2)c2ccccc2N1 (configuration not stated) was read as mABHD4 FP 3, PRMT1 FP inh -2 and SIAE inh -2.
For O=C(CCc1nnc2ccc(NCc3ccccc3)nn12)N1CCC2(CC1)OCCO2 the results were mABHD4 FP 3, PRMT1 FP inh 0, HTRA1 inhibitor 3, ATG4B inh -3, TCR CD3 inh -3 and SIAE inh 4.
For COc1ccc(NC(=O)[C@@H](NC(=O)N2C[C@H]3C[C@@H](C2)c2cccc(=O)n2C3)C(C)C)cc1 the results were mABHD4 FP 0, PRMT1 FP inh -1, HTRA1 inhibitor 10, ATG4B inh -14, TCR CD3 inh -1 and SIAE inh 3.
COC(=O)C1=C(c2c(C)noc2C)C[C@@H]2CC[C@H]1N2C(=O)NC1CCCCC1 was read as mABHD4 FP 0, PRMT1 FP inh -1, HTRA1 inhibitor 2, ATG4B inh -15, TCR CD3 inh 5 and SIAE inh 0.
Screening O=C(N/N=C/c1c(O)n(Cc2ccc(F)cc2)c(=S)[nH]c1=O)c1ccncc1 returned mABHD4 FP 32*, PRMT1 FP inh -2, HTRA1 inhibitor -10, ATG4B inh 3, TCR CD3 inh -12, SIAE inh -53 and mABHD4 conf 37*.
Screening COc1ccccc1N1C(=O)CC(=O)NC1=O returned mABHD4 FP 1, PRMT1 FP inh 1, HTRA1 inhibitor 1, ATG4B inh -9, TCR CD3 inh -4 and SIAE inh -3.
Screening O=C(O)c1cccc2c1NC(c1cccc([N+](=O)[O-])c1)C1CC(Sc3ccccc3[N+](=O)[O-])C(Cl)C21 (configuration not stated) returned mABHD4 FP 30*, PRMT1 FP inh 23*, HTRA1 inhibitor 16, ATG4B inh 88*, TCR CD3 inh 6, SIAE inh 17 and mABHD4 conf 55*.
For Cc1ccc(NC(=O)[C@@H](NC(=O)N2C[C@H]3C[C@@H](C2)c2cccc(=O)n2C3)C(C)C)cc1 the results were mABHD4 FP -1, PRMT1 FP inh -3, HTRA1 inhibitor 2, ATG4B inh -20, TCR CD3 inh 4 and SIAE inh -4.
For CCN(CC)c1ccc(N=Cc2c(O)n(-c3ccc(OC)cc3)c(=O)[nH]c2=O)cc1 the results were mABHD4 FP 38*, PRMT1 FP inh 19, HTRA1 inhibitor 35, ATG4B inh -7, TCR CD3 inh 0, SIAE inh 5 and mABHD4 conf 2.
C=CCn1c(O)c(C(CC)=Nc2ccc(N(C)C)cc2)c(=O)[nH]c1=O was read as mABHD4 FP 43*, PRMT1 FP inh 33*, ATG4B inh 5, TCR CD3 inh 8, SIAE inh 3 and mABHD4 conf 11.
For O=c1[nH]c(=O)n(CCC2=CCCCC2)c(O)c1/C=N/Nc1cccc2ccccc12 the results were mABHD4 FP 33*, PRMT1 FP inh 18, HTRA1 inhibitor 31, ATG4B inh 13, TCR CD3 inh -16, SIAE inh 10 and mABHD4 conf 16.
For N/C(=N\N=C/c1ccc(-c2ccc(O)c(C(=O)O)c2)o1)N[N+](=O)[O-] the results were mABHD4 FP 35*, PRMT1 FP inh 33*, HTRA1 inhibitor 5, ATG4B inh 9, TCR CD3 inh 17, SIAE inh -2 and mABHD4 conf 42*.
For COc1ccc(-n2c(=S)[nH]c3ccc(C)cc3c2=O)cc1 the results were mABHD4 FP 32*, PRMT1 FP inh 1, HTRA1 inhibitor 2, TCR CD3 inh 4, SIAE inh 2 and mABHD4 conf 25.
`Cc1ccc2cc(CNCCc3ccccc3C)c(=O)[nH]c2c1` gave mABHD4 FP 9, PRMT1 FP inh 0, HTRA1 inhibitor -12, ATG4B inh -3, TCR CD3 inh 6 and SIAE inh -3.
`O=c1[nH]c(=S)n(-c2ccccc2F)c(O)c1C=Nc1ccc(N2CCOCC2)cc1` gave mABHD4 FP 58*, PRMT1 FP inh 16, HTRA1 inhibitor 12, ATG4B inh -6, TCR CD3 inh 4, SIAE inh 9 and mABHD4 conf 2.
For COc1ccc(CN2CCCC(C(=O)c3cccc(Cl)c3)C2)cc1 (configuration not stated) the results were mABHD4 FP -4, PRMT1 FP inh 4, HTRA1 inhibitor 0, ATG4B inh 18, TCR CD3 inh 1 and SIAE inh -1.
Screening O=C1CN(O)C(c2ccccc2)=c2cc(Br)ccc2=N1 returned mABHD4 FP 2, PRMT1 FP inh -5, HTRA1 inhibitor -1, ATG4B inh 1, TCR CD3 inh 7 and SIAE inh -1.
Screening Cc1ccccc1-n1c(O)c(C=Nc2ccc(N(C)C)cc2)c(=O)[nH]c1=O returned mABHD4 FP 40*, PRMT1 FP inh 21*, HTRA1 inhibitor 35, ATG4B inh 3, TCR CD3 inh 15, SIAE inh 6 and mABHD4 conf 6.
CC(=O)n1cc(C=C2C(=O)NC(=O)NC2=O)c2ccccc21 was read as mABHD4 FP -3, PRMT1 FP inh 12, HTRA1 inhibitor 5, ATG4B inh 0, TCR CD3 inh -3 and SIAE inh -5.
Screening CN1CCc2cc(O)cc3c2[C@H]1Cc1ccc(O)c(O)c1-3 returned mABHD4 FP 57*, PRMT1 FP inh 79*, HTRA1 inhibitor 30, ATG4B inh -7, TCR CD3 inh 17, SIAE inh 12 and mABHD4 conf 18.
